Published values collected from several papers.
Target: Phosphorylase b kinase gamma catalytic chain, skeletal muscle/heart isoform (PHKG1, Homo sapiens, UniProt Q16816)

Compound | read-out | mode | technique | concentration | quantity | result
CNC(=O)c1ccc(Nc2ncc(C(F)(F)F)c(NCc3nccnc3N(C)S(C)(=O)=O)n2)cc1 | cell-free assay |  | competition with immobilised ligand | 0.1 µM | remaining binding | 100%
CN1CC(Oc2cnc(C#N)cc2-c2ccn3nc(NC(=O)C4CC4)cc3c2)C1 | enzyme activity | inhibitor |  | 1 µM | inhibition | 8%
NS(=O)(=O)c1cc(NC(=O)Cc2ccccc2)ccc1Oc1cccc(Cl)c1 | cell-free assay |  | competition with immobilised ligand | 1 µM | remaining binding | 87%
N[C@@H]1CCN(c2nccc(-c3cnn4ncccc34)n2)C1 | binding |  |  | 1 µM | remaining binding | 100%
Nc1ncnc2occ(-c3ccc(NC(=O)Nc4cc(C(F)(F)F)ccc4F)cc3)c12 | cell-free assay | inhibitor |  | 20 µM | remaining signal | 92%
COc1cccc2c(NCc3ccccc3)nc(-n3c(N)nc4ccccc43)nc12 | target engagement in cells | inhibitor | chemoproteomics | 20 mM | inhibition | 6.1%
CS(=O)(=O)N1CCCC(NC(=O)[C@H](CCC2CCCCC2)NC(=O)c2ccc(CNc3ncnc4c3nnn4-c3ccccc3)cc2)C1 (some centres unmarked) | cell-free assay |  | competition with immobilised ligand | 0.1 µM | remaining binding | 87%
CC(C)(C)C(=O)c1sc(NC2CCCCC2)nc1N | enzyme activity | inhibitor |  | 10 µM | remaining activity | 112%
C[C@@H]1CN(c2cc(-c3nn(C)c4ccc(OC5(C)CC5)cc34)ncn2)C[C@H](C)O1 | cell-free assay |  | competition with immobilised ligand | 1 µM | remaining binding | 90%
CC(C)(C)c1nc2c(s1)c1nc(N)ncc1c1ccc(NS(=O)(=O)c3c(F)cccc3F)c(F)c12 | enzyme activity | inhibitor | radiometric | 1 µM | remaining activity | 98%
O=C1Nc2ccc(Cl)cc2C1=Cc1cc(Cl)c(O)c(Cl)c1 | cell-free assay |  |  | 0.5 µM | remaining signal | 86.4%
Cc1ccc(C(=O)Nc2ccc(CN3CCN(C)CC3)c(C(F)(F)F)c2)cc1C#Cc1cnc2cccnn12 | enzyme activity | inhibitor |  | 23.5 nM | remaining activity | 100%
COc1cc2ncnc(Nc3ccc(Oc4ccccc4)c(C)c3C)c2cc1OC | enzyme activity | inhibitor |  | 1 µM | inhibition | 2%
CC(=O)Nc1c(C(C)=O)c(=O)n(C)c2nc(-c3ccc(Cl)cc3Cl)c(-c3ccc(Cl)cc3)cc12 | cell-free assay |  | competition with immobilised ligand | 1 µM | remaining binding | 100%
Cn1c(=O)n(-c2ccc(C(C)(C)C#N)cc2)c2c3cc(-c4cnc5ccccc5c4)ccc3ncc21 | enzyme activity | inhibitor |  | 10 µM | remaining activity | 95%
Cc1ccc(C(=O)NCc2ccsc2)cc1C#Cc1cn(C(C)C)c2ncnc(N)c12 | enzyme activity | inhibitor |  | 1 µM | activity vs control | 107%
O=C1NC(=O)c2cc(Nc3ccc(F)cc3)c(Nc3ccc(F)cc3)cc21 | cell-free assay |  |  | 0.5 µM | remaining signal | 94.8%
Nc1nc(NC2CCCCC2)sc1C(=O)c1ccccc1 | enzyme activity | inhibitor |  | 10 µM | remaining activity | 105%
COc1cccc(CNC(=O)c2nc3scc(COCc4ccc(C(=O)O)cc4)c3c(=O)[nH]2)c1 | cell-free assay |  | competition with immobilised ligand | 1 µM | remaining binding | 100%
O=C(Nc1cnn(-c2csc(C(=O)NC3COC3)c2)c1)Nc1c(F)cccc1Cl | enzyme activity | inhibitor |  | 5 µM | remaining activity | 91.2%
